Assay results taken from the RNAGym collection of RNA variant scans (doi:10.1002/anie.201605470).

B1: Osa-1-4 twister ribozyme (parent)
chain: CCGCCUAACACUGCCAAUGCCGGUCCCAAGCCCGGAUAAAAGUGGAGGGGGCGG

Variants of: B1
Experiment: self-cleavage, relative activity (ratio to wild type); higher = more cleavage; co-transcriptional
Method in brief: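 For each read, cleavage status was taken from whether upstream sequence was present. The reads came from an Oryza sativa twister ribozyme of 54 nucleotides, whose DNA template was synthesised with 97 % wild-type base and 1 % of each other base at the 48 positions downstream of the cleavage site. The template was transcribed in vitro at 37 °C for 2 h with co-transcriptional self-cleavage, and the RNA was reverse-transcribed using a template-switching oligonucleotide, PCR-amplified and deep-sequenced. Relative activity is the fraction cleaved normalised to wild type.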

self-cleavage, 0.33:
C27U

self-cleavage, 0.24:
C27U U18A

self-cleavage, 0.16:
C27U U37A
C27G C52U
C27G U37G

self-cleavage, 0.06:
C27G U43G
C27G U43C
C27U G22U
C27G G53A
C27G G42A
C27U C32U
C27U U24C
C27G G44A
C27G G19A
C27U C31G
C27G C31U
C27G C31G
C27G G54A
C27U G35C
C27G U12G

self-cleavage, 0.03:
C27G G13A
C27U G23U
C27U G23C
C27G C33A
C27G C9A
C27G G45C
C27U G22C
C27G G23C
C27G G49C
C27G G53U
C27G G48C
C27G U24A
C27U G48U
C27G G19C
C27U G42U
C27G G22C

self-cleavage, 0.01:
C27G G13U
C27G G13C
C27U G13C
C27U G13U
C27U U24G
C27G C31A

self-cleavage, 0.42:
C27A U37G
C27U G47C

self-cleavage, 0.07:
C27U U12C
C27U U12G
C27U G23A
C27G C9G
C27G G42C
C27G G50U
C27U G51U
C27G G34A
C27U C31U
C27U G42C

self-cleavage, 0.11:
C27U U43A
C27U G51A
C27U G47U

self-cleavage, 0.12:
C27U G53A
C27U G22A
C27U G50U
C27U G54C
C27U G44U
C27G G54U
C27G G35A

self-cleavage, 0.02:
C27U C9A
C27G C32A
C27G G30A
C27G G30C
C27G G30U
C27G G45U
C27G G45A
C27G G23U
C27G G53C
C27G G42U
C27G G51C
C27G G48U
C27G U24G
C27U G30C
C27U G30A
C27U C31A

self-cleavage, 0.32:
C27U U37C

self-cleavage, 0.17:
C27G U18G

self-cleavage, 0.05:
C27U C33G
C27U C33A
C27U G45A
C27G C32U
C27G C32G
C27U G53C
C27G C33G
C27G C33U
C27G C9U
C27G G23A
C27U G19U
C27G G51A
C27U C32G
C27G G50C
C27G G44U
C27U G30U
C27U G49A
C27G G34C
C27U G48C
C27G U12A
C27G U12C
C27G G22A

self-cleavage, 0.08:
C27U G34C
C27G U43A
C27U G53U
C27U G19A
C27G C52A
C27G U37A
C27G G44C
C27G G34U
C27U G44A
C27U G42A

self-cleavage, 0.86:
C27G G47C

self-cleavage, 0.14:
C27G C52G
C27U G54A

self-cleavage, 0.04:
C27U G45U
C27U G45C
C27U G19C
C27G G49A
C27G G49U
C27G G51U
C27U C32A
C27U G13A
C27U U24A
C27G G48A
C27G U24C
C27U G49U
C27U G49C
C27U G51C
C27U G48A
C27G G19U
C27G G54C
C27G G35C
C27G G22U

self-cleavage, 0.37:
C27U U37G
C27U C52U
C27U U18G

self-cleavage, 0.13:
C27U C33U
C27G

self-cleavage, 0.31:
C27U G54U
C27U G35A

self-cleavage, 0.1:
C27U C9U
C27U U12A
C27U U43C
C27A U43A
C27A U43C
C27G U37C
C27U G44C
C27G G35U

self-cleavage, 0.19:
C27U G35U

self-cleavage, 0.88:
C27U G47A

self-cleavage, 0.25:
C27U C52G

self-cleavage, 0.09:
C27U C9G
C27U G50C
C27G G50A
C27G U18A
C27G U18C

self-cleavage, 0.15:
C27U G34U
C27G G47A
C27A U43G

self-cleavage, 0.21:
C27G G47U
C27U C52A
C27U U18C

self-cleavage, 0.18:
C27U G34A
C27U G50A
